Results published in ChEMBL document CHEMBL3576776, “3-Nitroasterric Acid Derivatives from an Antarctic Sponge-Derived Pseudogymnoascus sp. Fungus” (2015).

What was measured:
Format in all cases: functional
[1] = test system: Candida albicans; assay: Antifungal activity against Candida albicans MY1055
Procedure, shortened: (§1)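 Compounds serially diluted twofold in DMSO to give 10 concentrations starting at 64 μg/mL; bacterial and fungal strains exposed by previously described methods. MIC taken as lowest concentration inhibiting ≥95% of growth after overnight incubation. Data processed to give MIC; assay robustness RZ′ factor 0.89–0.97 across experiments.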

[2] = test system: Pseudomonas aeruginosa; assay: Antibacterial activity against Pseudomonas aeruginosa PAO1; procedure, shortened: as §1
[3] = test system: Acinetobacter baumannii; assay: Antibacterial activity against Acinetobacter baumannii CL 5973; procedure, shortened: as §1
[4] = test system: Staphylococcus aureus; assay: Antibacterial activity against methicillin-sensitive Staphylococcus aureus EPI167
Procedure, shortened: (§2)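 Compounds twofold serially diluted in DMSO, 10 concentrations starting at 64 μg/mL. Growth inhibition read after overnight incubation. MIC taken as the lowest concentration inhibiting ≥95% of growth. Assay robustness RZ′ factor 0.89–0.97.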

[5] = test system: Aspergillus fumigatus; assay: Antifungal activity against Aspergillus fumigatus ATCC46645; procedure, shortened: as §1
[6] = test system: Candida albicans; assay: Antifungal activity against Candida albicans ATCC64124; procedure, shortened: as §1
[7] = test system: Escherichia coli; assay: Antibacterial activity against Escherichia coli MB2884; procedure, shortened: as §1
[8] = test system: Staphylococcus aureus; assay: Antibacterial activity against methicillin-resistant Staphylococcus aureus MB5393; procedure, shortened: as §2

Measured: MIC95

COC(=O)c1c(Oc2cc(C)cc(O)c2C(=O)O)c(OC)cc(O)c1[N+](=O)[O-]
> 64 µg/mL: [1] | [2] | [3] | [4] | [5] | [6] | [7] | [8]

COC(=O)c1c(Oc2cc(C)cc(O)c2C(=O)OCC(C)C(=O)OC)c(OC)cc(O)c1[N+](=O)[O-] (configuration not stated)
> 64 µg/mL: [1] | [2] | [3] | [4] | [5] | [6] | [7] | [8]

COC(=O)c1c(Oc2cc(C)cc(O)c2C(=O)OC(C)C(=O)O)c(OC)cc(O)c1[N+](=O)[O-] (configuration not stated)
> 64 µg/mL: [1] | [2] | [3] | [4] | [5] | [6] | [7] | [8]

COC(=O)c1c(Oc2cc(C)cc(O)c2C(=O)OCC(C)C(=O)O)c(OC)cc(O)c1[N+](=O)[O-] (configuration not stated)
> 64 µg/mL: [1] | [2] | [3] | [4] | [5] | [6] | [7] | [8]
